MrgX1 ag – activates human MrgX1 receptor signaling. 0.44% of 310,000 active. MrgX1-HEK293 cells, Fluo-4 calcium fluorescence, agonist mode; active compounds read high. B-score at 10 µM;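 active means calcium response B-score plate-corrected fluorescence ratio at least 3 library SD, with starting fluorescence B-score inside 5 SD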
Target sequence (Q96LB2 whole entry, looked up): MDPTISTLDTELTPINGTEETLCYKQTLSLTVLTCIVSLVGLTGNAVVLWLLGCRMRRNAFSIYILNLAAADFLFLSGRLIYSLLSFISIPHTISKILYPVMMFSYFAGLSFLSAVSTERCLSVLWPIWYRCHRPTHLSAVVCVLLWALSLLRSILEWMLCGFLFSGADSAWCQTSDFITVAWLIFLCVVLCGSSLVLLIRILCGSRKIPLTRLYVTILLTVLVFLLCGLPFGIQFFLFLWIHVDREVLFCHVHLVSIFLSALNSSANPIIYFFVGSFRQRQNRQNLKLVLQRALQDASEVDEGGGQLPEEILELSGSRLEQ
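System: HEK293 cells stably expressing human MrgX1 receptor; Dosing: test compound in the initial addition of three; Schedule: overnight plating, then 30 min 37 °C plus 30 min room-temperature dye loading; Detection: kinetic calcium dye fluorescence, Fluo-4 NW; Controls: per-plate positive and negative controls for Z′ factor.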
RGS4 block – inhibitors of human RGS4 | 0.45% of 310,000 active | B-score at 10 µM | P49798 | HEK293 M3R/RGS4 inducible, Fluo-4 calcium flux; active compounds read high; triggered by carbachol at its EC20;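 active means B-score, a plate-corrected calcium signal, over three deviations above library mean, with baseline fluorescence within five deviations of library mean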;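 further: RGS4 expression induced by doxycycline in cells with stable M3 receptor; B-score is computed from the integrated fluorescence ratio over baseline after carbachol; higher B-score means a larger calcium signal and so more RGS4 inhibition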
Target sequence (P49798 whole entry, looked up): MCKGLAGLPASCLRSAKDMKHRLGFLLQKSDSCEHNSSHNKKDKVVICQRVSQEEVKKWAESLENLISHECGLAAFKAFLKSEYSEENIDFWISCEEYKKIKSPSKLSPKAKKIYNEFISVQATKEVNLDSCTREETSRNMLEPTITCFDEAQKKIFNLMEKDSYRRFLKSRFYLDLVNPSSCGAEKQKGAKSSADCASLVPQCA
MrgX1 PAM – allosterically activates human MrgX1 receptor signaling | Q96LB2 | MrgX1-HEK293, Fluo-4 calcium flux, FDSS; active compounds read high | B-score at 10 µM | 0.63% of 310,000 active;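 active means plate-corrected calcium response at least 3 library SD above typical, normal starting fluorescence, not activating the receptor alone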;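 further: compound read alongside a low EC10 to EC30 dose of BAM8-22 agonist; peak minus trough fluorescence over baseline measured at the second addition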
RGS4 pot – potentiators or activators of RGS4; 0.92% of 310,000 active; B-score at 10 µM; AID 463111; HEK293 M3R/inducible RGS4, carbachol calcium flux Fluo4; active compounds read low;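 active means B-score of the integrated calcium signal more than 4 SD below the library mean, with starting fluorescence not abnormally high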;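 further: negative B-score means reduced calcium response which marks RGS4 activation or potentiation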
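Material: M3R-expressing HEK293 line, RGS4 induced by doxycycline | Schedule: Overnight RGS4 induction, 30 min dye load 37 °C, 20 min compound RT | Measured by: Fluo4 fluorescence kinetic imaging of calcium | Read-out: Integrated calcium ratio converted to B score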
MrgX1 antagonist – antagonists of human MrgX1 receptor; B-score at 10 µM; MRGX1-HEK293 calcium flux, Fluo-4, BAM8-22 antagonism; active compounds read low; Q96LB2; 1.3% of 310,000 active;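 active means calcium-response B-score plate-corrected more than 3 library SD below zero, starting fluorescence within 5 deviations, no agonist response on first addition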;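 further: peak minus trough fluorescence over baseline after final BAM8-22 challenge near maximal dose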
RGS4 inh valid – validation of RGS4 inhibitors | shares compounds with RGS4 block | calcium response, % at 10 µM | HEK293 M3R/RGS4, carbachol calcium Fluo-4 fluorescence; carbachol added at its EC20; 0 = buffer wells, 100 = carbachol control | 65% of 1,700 active;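 active means duplicate-averaged calcium response above the buffer-only control mean plus 5 SD of those controls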;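 further: integrated fluorescence ratio F max minus min over baseline F0; higher response in RGS4-induced cells means RGS4 inhibition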
RGS4 uninduced – non-induced cell nonspecific activity of RGS4 inhibitors. shares compounds with RGS4 block. activity (percent), % at 10 µM. 20% of 1,900 active. HEK293 M3R non-induced, carbachol calcium Fluo-4; submaximal (EC20) carbachol stimulus; buffer wells 0%, carbachol control wells 100%; call rule not given here;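 further: RGS4 induction absent so cells express M3R without RGS4; higher means more calcium signal and flags a non-specific hit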
M3R basal Ca ctr – signal in non-induced cells without carbachol, RGS4 inhibitor counter-screen | shares compounds with RGS4 block | 22% of 1,900 active | calcium response (agonist-mode artifact), % at 10 µM | HEK293 M3R/RGS4 non-induced, Fluo-4 calcium, no carbachol; normalised: buffer wells 0%, carbachol wells 100%;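 active means duplicate-averaged calcium rise in uninduced cells above buffer wells' mean plus 5 SD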
MrgX1 ag reconf – reconfirmed activator of human MrgX1 receptor signaling | shares compounds with MrgX1 ag | MrgX1-HEK293, Fluo-4 calcium fluorescence, FDSS | activation, % at 10 µM | 78% of 600 active;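 active means calcium signal rise, corrected for plate position, at least 3 library SD high, with starting brightness within 5 such deviations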
MrgX1 PAM conf – confirmation of human MrgX1 receptor positive allosteric modulators | shares compounds with MrgX1 PAM | MrgX1-HEK293, Fluo-4 calcium fluorescence, FDSS | activation (ratio percentage), % at 10 µM | 13% of 1,200 active | AID 602413;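 active means ratio at least 3 SD above the weak peptide control, stable starting fluorescence, no direct agonism earlier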;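 further: compound followed by low BAM8-22 agonist challenge near EC20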
MrgX1 ant reconf – reconfirmed antagonist of human MrgX1 receptor signaling; 19% of 2,300 active; MrgX1-HEK293, BAM8-22 calcium flux, Fluo-4; active compounds read low; remaining BAM8-22 calcium response % of control (active compounds read low), % at 10 µM; shares compounds with MrgX1 antagonist;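 active means remaining agonist calcium response no higher than 100% minus 3 SD of agonist-only control wells, with starting fluorescence near control levels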;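 further: agonist BAM8-22 given at a near maximal EC90 to ECmax level; peak minus minimum fluorescence divided by baseline after agonist addition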
HEK293 Ca flux – MrgX1 antagonist counter-screen hit in parental HEK293 cells | shares compounds with MrgX1 antagonist | Fluo-4 calcium fluorescence, FDSS | fluorescence ratio F(max-min)/F0 at 10 µM | 2% of 4,000 active | AID 624111;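 active means duplicate-averaged calcium fluorescence ratio at least three times the standard deviation of buffer wells, a nonspecific response in parental cells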
HEK293 Ca counter – activity in parental HEK293 cells without MrgX1. shares compounds with MrgX1 antagonist. parental HEK293 calcium flux, Fluo-4 fluorescence ratio; active compounds read high. fluorescence ratio F(max-min)/F0 at 10 µM. 0.4% of 4,000 active. AID 624114;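 active means calcium fluorescence ratio, averaged over duplicates, at least 3 SD of the buffer-well ratio, meaning a nonspecific response in receptor-free cells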;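 further: untransfected parental HEK293 lacking MrgX1 used as counterscreen for MrgX1 allosteric activators; fluorescence change taken during the second addition on a kinetic imager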
HEK293 Ca cntr2 – activity in parental HEK293 cells lacking MrgX1 receptor; Fluo-4 calcium fluorescence (FDSS); active compounds read high; fluorescence ratio F(max-min)/F0 at 10 µM; 8.7% of 4,000 active; shares compounds with MrgX1 antagonist;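 active means calcium fluorescence ratio at least three times the spread of buffer wells, meaning a non-specific response in parental cells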
Large screens that a line does not name were inactive (follow-up assays come after a bar, where shown). An excerpt weighted towards active compounds, which were near 3.5% of everything screened.

COc1ccccc1/C=C/C=N/n1c(-c2cc(C)[nH]n2)n[nH]c1=S	none | RGS4 uninduced inactive | M3R basal Ca ctr inactive
CCOc1cc(S(=O)(=O)N(CC)CC)ccc1Cl	none
COc1ccc(C(C[N+](=O)[O-])C2(c3ccc(OC)c(OC)c3)C(=O)c3ccccc3C2=O)cc1 (configuration not stated)	RGS4 block 16 | RGS4 inh valid 60% | RGS4 uninduced 37% | M3R basal Ca ctr inactive
O=c1ccc2cc(S(=O)(=O)N3CCN(c4ccccc4F)CC3)ccc2o1	none
CSc1ncccc1C(=O)NCc1ccc(C)cc1	none
CCOc1ccc(C(=O)n2cc(C(=O)OC)c3ccccc32)cc1OCC	none
Nc1ncnc2c1ncn2C1OC(CO)C(O)C1O (configuration not stated)	RGS4 block 9.4, MrgX1 PAM 9.4 | RGS4 inh valid 41% | RGS4 uninduced 71% | M3R basal Ca ctr inactive | MrgX1 PAM conf inactive | HEK293 Ca flux inactive | HEK293 Ca counter inactive | HEK293 Ca cntr2 inactive
COc1ccc(CS(=O)(=O)/C(Cl)=C(/Cl)C(=O)Nc2ccc(OC)nc2)cc1	MrgX1 ag 47, RGS4 block 13 | RGS4 inh valid 57% | RGS4 uninduced 32% | M3R basal Ca ctr 12% | MrgX1 ag reconf 191% | HEK293 Ca flux inactive | HEK293 Ca counter inactive | HEK293 Ca cntr2 inactive
COc1cc(CNc2ccc(N3CCCC3)cc2)cc(Cl)c1OC	MrgX1 antagonist -6.1 | RGS4 uninduced 33% | M3R basal Ca ctr inactive | MrgX1 ant reconf inactive | HEK293 Ca flux inactive | HEK293 Ca counter inactive | HEK293 Ca cntr2 inactive
CCOc1ccc(CCNC(=O)c2ccc(OCc3c(C)noc3C)cc2)cc1OCC	none
CSCCC(NS(=O)(=O)c1ccc(C)cc1)C(=O)NC1CCCCCC1 (configuration not stated)	none | RGS4 uninduced inactive | M3R basal Ca ctr inactive
CCOc1ccc(/C=N/NC(=O)c2nnn(-c3nonc3N)c2-c2ccc(OCC)cc2)cc1	none | RGS4 inh valid inactive | RGS4 uninduced inactive | M3R basal Ca ctr inactive
Nc1cc(C(=O)N/N=C/c2cccc([N+](=O)[O-])c2)n[nH]c1=O	none
COc1cc(C2C(C#N)=C(N)Oc3cc(N(C)C)ccc32)cc2c1OCO2 (configuration not stated)	MrgX1 ag 94 | RGS4 inh valid inactive | RGS4 uninduced inactive | M3R basal Ca ctr 108% | MrgX1 ag reconf 273% | HEK293 Ca flux inactive | HEK293 Ca counter inactive | HEK293 Ca cntr2 86
Oc1c(Br)cc(Br)cc1CNc1ccc(F)cc1	RGS4 block 6.5 | RGS4 inh valid inactive | RGS4 uninduced inactive | M3R basal Ca ctr inactive
CC1CCc2sc(NC(=O)C3CC(Cl)=CCC3C(=O)O)c(C#N)c2C1 (configuration not stated)	MrgX1 ag 28 | MrgX1 ag reconf inactive | HEK293 Ca flux inactive | HEK293 Ca counter inactive | HEK293 Ca cntr2 inactive
COc1cc(/C=C(\C#N)C(N)=O)ccc1OS(=O)(=O)c1ccc(C)cc1	MrgX1 ag 43, RGS4 block 4.9 | RGS4 inh valid 30% | RGS4 uninduced 40% | M3R basal Ca ctr 31%
CCOc1ccc(NC2=NCC(=O)N2CCc2ccccc2)cc1	MrgX1 ag 27 | MrgX1 ag reconf 122% | HEK293 Ca flux inactive | HEK293 Ca counter inactive | HEK293 Ca cntr2 inactive
Nc1nc2nc(-c3ccccc3)cc(C(F)(F)F)c2s1	none
Cc1ccc(-n2c(CCC(=O)O)ccc2-c2cccs2)cc1	MrgX1 ag 33 | MrgX1 ag reconf 149% | HEK293 Ca flux inactive | HEK293 Ca counter inactive | HEK293 Ca cntr2 inactive
C[N+](C)(C)C/C=C1/COCO1	MrgX1 ag 67, RGS4 block 7.3, RGS4 pot -9.1 | RGS4 inh valid 14% | RGS4 uninduced inactive | M3R basal Ca ctr 386% | MrgX1 ag reconf 328% | HEK293 Ca flux inactive | HEK293 Ca counter inactive | HEK293 Ca cntr2 67
CN(C)c1nc(N)c(C(=O)N=C(N)N)nc1Cl	MrgX1 ag 35 | MrgX1 ag reconf 170% | HEK293 Ca flux inactive | HEK293 Ca counter inactive | HEK293 Ca cntr2 inactive
CCN(Cc1ccccc1)C(=O)CN1C(=O)NC(CC)(c2ccc(F)cc2)C1=O (configuration not stated)	none
CC(C)C[C@H]1CN=C(Nc2ccccc2)N1CCc1ccc(F)cc1	MrgX1 ag 120 (no result: RGS4 block, RGS4 pot) | MrgX1 ag reconf 575% | HEK293 Ca flux inactive | HEK293 Ca counter inactive | HEK293 Ca cntr2 106
COc1ccc(OCC(=O)N/N=C/c2ccc(OC)c(OC)c2C(=O)O)cc1	none
CC1Cc2ccccc2N1C(=O)c1ccc2nccnc2c1 (configuration not stated)	none
CSc1nnc(C)c(/C=C/Nc2ccc(F)cc2)n1	MrgX1 ag 30 | MrgX1 ag reconf 152% | HEK293 Ca flux inactive | HEK293 Ca counter inactive | HEK293 Ca cntr2 inactive
O=C(N/N=C/c1cc([N+](=O)[O-])ccc1O)NC12CC3CC(CC(C3)C1)C2	RGS4 block 7.89 | RGS4 inh valid 12.0% | RGS4 uninduced inactive | M3R basal Ca ctr inactive
N#Cc1c(-c2c(Cl)cccc2Cl)noc1/C=C/Nc1ccc(C(=O)O)cc1	RGS4 block 5.4, MrgX1 PAM 12 | RGS4 inh valid 18% | RGS4 uninduced inactive | M3R basal Ca ctr inactive | MrgX1 PAM conf inactive | HEK293 Ca flux inactive | HEK293 Ca counter inactive | HEK293 Ca cntr2 inactive
CN(CCO)c1nc(N)c2c(N)nc3c(c2c1C#N)CC(=O)N3Cc1cccs1	none
Cc1noc(NS(=O)(=O)c2ccc(N/C=C/C(=O)c3ccncc3)cc2)c1C	none | RGS4 inh valid inactive | RGS4 uninduced inactive | M3R basal Ca ctr inactive
